Results published in ChEMBL document CHEMBL2176911 (J Med Chem, 2012).
pIC50: −log10 of the molar value. One block for each compound: values may come before it. The source made the active and inactive calls. The calls are words filed in the database; no cut-off is given here.

Tests used:
[1] = target: Dual specificity protein kinase CLK3 (Mus musculus) (UniProt O35492); experiment: Inhibition of mouse recombinant GST-tagged CLK3 expressed in Escherichia coli using GRSRSRSRSRSR as substrate and [gamma33P]ATP at 10 uM after 30 mins by scintillation counting
Sequence of Dual specificity protein kinase CLK3 (Mus musculus) (O35492 whole entry): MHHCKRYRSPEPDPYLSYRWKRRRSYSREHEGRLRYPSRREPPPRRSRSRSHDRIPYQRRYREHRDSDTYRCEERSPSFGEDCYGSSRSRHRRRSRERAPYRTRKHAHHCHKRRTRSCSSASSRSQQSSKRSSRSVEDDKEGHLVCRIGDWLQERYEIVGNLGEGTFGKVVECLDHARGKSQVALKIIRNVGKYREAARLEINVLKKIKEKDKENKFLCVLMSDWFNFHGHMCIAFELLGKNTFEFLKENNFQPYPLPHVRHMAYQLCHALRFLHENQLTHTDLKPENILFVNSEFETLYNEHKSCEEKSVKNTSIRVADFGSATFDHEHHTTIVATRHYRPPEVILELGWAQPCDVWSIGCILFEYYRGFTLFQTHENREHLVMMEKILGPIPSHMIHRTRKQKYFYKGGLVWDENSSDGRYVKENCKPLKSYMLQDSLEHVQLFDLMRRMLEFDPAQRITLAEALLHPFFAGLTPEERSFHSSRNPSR
Procedure, shortened: (§1)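 Radiometric kinase assay with the RS peptide as substrate and 15 μM [γ-33P]ATP.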

[2] = target: Dual specificity protein kinase CLK1 (Mus musculus) (UniProt P22518); experiment: Inhibition of mouse recombinant GST-tagged CLK1 expressed in Escherichia coli using GRSRSRSRSRSR as substrate and [gamma33P]ATP at 10 uM after 30 mins by scintillation counting; procedure, shortened: as §1
Sequence of Dual specificity protein kinase CLK1 (Mus musculus) (P22518 whole entry, looked up): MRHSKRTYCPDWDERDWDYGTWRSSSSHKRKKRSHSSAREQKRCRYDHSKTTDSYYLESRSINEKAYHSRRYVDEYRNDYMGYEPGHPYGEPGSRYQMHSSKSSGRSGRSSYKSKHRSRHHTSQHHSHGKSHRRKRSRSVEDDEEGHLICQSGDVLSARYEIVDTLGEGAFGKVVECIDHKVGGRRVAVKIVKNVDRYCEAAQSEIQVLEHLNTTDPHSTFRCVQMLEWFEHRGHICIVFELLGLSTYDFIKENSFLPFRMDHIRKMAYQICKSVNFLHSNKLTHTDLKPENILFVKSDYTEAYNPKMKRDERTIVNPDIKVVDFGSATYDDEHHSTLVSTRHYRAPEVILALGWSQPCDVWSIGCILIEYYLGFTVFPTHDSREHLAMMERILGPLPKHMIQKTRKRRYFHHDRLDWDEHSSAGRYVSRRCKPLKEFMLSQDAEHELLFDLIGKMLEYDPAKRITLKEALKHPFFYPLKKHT

[3] = target: T1, Dual specificity tyrosine-phosphorylation-regulated kinase 2 (Homo sapiens) (UniProt Q92630); experiment: Inhibition of human recombinant GST-tagged DYRK2 expressed in Escherichia coli using GRSRSRSRSRSR as substrate and [gamma33P]ATP at 10 uM after 30 mins by scintillation counting
T1 sequence (whole entry): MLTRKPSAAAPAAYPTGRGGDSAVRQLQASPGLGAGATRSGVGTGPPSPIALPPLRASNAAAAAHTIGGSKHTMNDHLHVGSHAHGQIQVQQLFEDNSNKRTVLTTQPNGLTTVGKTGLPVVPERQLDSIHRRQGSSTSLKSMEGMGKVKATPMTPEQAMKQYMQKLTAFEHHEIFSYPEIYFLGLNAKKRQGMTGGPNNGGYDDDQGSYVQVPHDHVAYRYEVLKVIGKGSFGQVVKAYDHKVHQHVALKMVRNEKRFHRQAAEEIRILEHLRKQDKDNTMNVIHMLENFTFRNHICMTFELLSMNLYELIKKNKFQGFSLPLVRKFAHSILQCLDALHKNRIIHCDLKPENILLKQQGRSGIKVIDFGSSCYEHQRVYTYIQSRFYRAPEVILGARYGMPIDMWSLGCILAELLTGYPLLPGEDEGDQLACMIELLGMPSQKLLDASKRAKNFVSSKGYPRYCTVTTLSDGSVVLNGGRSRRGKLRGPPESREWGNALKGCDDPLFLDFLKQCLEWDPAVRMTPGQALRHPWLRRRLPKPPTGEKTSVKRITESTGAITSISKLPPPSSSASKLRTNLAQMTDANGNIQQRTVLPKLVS

[4] = target: Dual specificity tyrosine-phosphorylation-regulated kinase 1A (Homo sapiens) (UniProt Q13627); experiment: Inhibition of human recombinant GST-tagged DYRK1A expressed in Escherichia coli using GRSRSRSRSRSR as substrate and [gamma33P]ATP at 15 uM after 30 mins by scintillation counting
[5] = target: T2, Dual specificity tyrosine-phosphorylation-regulated kinase 1A (Rattus norvegicus, UniProt Q63470); experiment: Inhibition of rat DYRK1A isolated from brain using KKISGRLSPIMTEQ as substrate and [gamma33P]ATP after 30 mins by scintillation counting
[6] = target: T2, Dual specificity tyrosine-phosphorylation-regulated kinase 1A; experiment: Inhibition of rat recombinant C-terminal truncated GST-tagged DYRK1A expressed in Escherichia coli using GRSRSRSRSRSR as substrate and [gamma33P]ATP after 30 mins by scintillation counting
[7] = target: Dual specificity protein kinase CLK4 (Mus musculus, UniProt O35493); experiment: Inhibition of mouse recombinant GST-tagged CLK4 expressed in Escherichia coli using GRSRSRSRSRSR as substrate and [gamma33P]ATP after 30 mins by scintillation counting
Sequence of Dual specificity protein kinase CLK4 (Mus musculus, UniProt O35493) (O35493 whole entry): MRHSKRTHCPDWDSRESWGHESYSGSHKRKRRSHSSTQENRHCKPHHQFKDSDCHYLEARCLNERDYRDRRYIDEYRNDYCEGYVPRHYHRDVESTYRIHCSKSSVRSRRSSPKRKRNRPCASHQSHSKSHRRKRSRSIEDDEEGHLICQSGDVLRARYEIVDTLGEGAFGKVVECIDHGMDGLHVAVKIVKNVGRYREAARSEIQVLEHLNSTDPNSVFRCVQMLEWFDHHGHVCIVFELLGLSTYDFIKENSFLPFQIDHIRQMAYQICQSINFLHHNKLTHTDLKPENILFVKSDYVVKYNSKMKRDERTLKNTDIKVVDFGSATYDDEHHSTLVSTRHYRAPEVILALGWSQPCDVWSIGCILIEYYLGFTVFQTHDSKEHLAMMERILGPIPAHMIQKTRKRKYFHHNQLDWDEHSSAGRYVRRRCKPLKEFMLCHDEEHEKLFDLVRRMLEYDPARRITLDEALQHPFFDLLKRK

[8] = target: Dual specificity protein kinase CLK3 (Mus musculus, UniProt O35492); experiment: Inhibition of mouse recombinant GST-tagged CLK3 expressed in Escherichia coli using GRSRSRSRSRSR as substrate and [gamma33P]ATP after 30 mins by scintillation counting
Sequence of Dual specificity protein kinase CLK3 (Mus musculus, UniProt O35492) (O35492 whole entry): as the sequence (O35492 whole entry) above
Procedure, shortened: (§2)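 Panel of purified kinases (recombinant from several species plus native enzymes), each assayed radiometrically over a range of inhibitor concentrations; IC50 in μM calculated from the dose-response curves.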

[9] = target: Dual specificity protein kinase CLK2 (Mus musculus, UniProt O35491); experiment: Inhibition of mouse recombinant GST-tagged CLK2 expressed in Escherichia coli using GRSRSRSRSRSR as substrate and [gamma33P]ATP after 30 mins by scintillation counting; procedure, shortened: as §2
Sequence of Dual specificity protein kinase CLK2 (O35491 whole entry): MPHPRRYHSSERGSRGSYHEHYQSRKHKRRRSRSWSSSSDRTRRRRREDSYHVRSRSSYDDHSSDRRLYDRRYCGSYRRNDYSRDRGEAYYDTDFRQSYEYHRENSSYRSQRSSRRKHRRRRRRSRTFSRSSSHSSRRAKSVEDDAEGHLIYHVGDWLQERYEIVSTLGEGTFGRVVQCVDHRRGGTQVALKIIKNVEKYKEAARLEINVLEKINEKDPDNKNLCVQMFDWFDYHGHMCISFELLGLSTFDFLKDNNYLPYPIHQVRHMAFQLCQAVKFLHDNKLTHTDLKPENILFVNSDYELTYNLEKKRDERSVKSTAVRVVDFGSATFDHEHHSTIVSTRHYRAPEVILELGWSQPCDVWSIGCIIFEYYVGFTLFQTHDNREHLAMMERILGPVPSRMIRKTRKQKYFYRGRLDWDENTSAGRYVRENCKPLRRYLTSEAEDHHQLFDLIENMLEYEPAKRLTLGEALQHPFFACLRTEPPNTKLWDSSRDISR

[10] = target: Casein kinase II (Homo sapiens) (UniProt P67870+P68400+P19784); experiment: Inhibition of human recombinant CK2 using RRREDEESDDEE as substrate and [gamma33P]ATP at 10 uM after 30 mins by scintillation counting; type: protein-complex assay
[11] = Inhibition of pig […] isolated from brain using RRKHAAIGpSAYSITA as substrate and [gamma33P]ATP after 30 mins by scintillation couting; set-up: species or system Sus scrofa; procedure, shortened: as §2
[12] = target: CDK9/cyclin T1 (Homo sapiens, UniProt P50750); experiment: Inhibition of human recombinant CDK9/cyclin T expressed in insect cell using YSPTSPSYSPTSPSYSPTSPSKKKK as substrate and [gamma33P]ATP after 30 mins by scintillation counting; procedure, shortened: as §2
[13] = target: Cyclin-dependent kinase 7/ cyclin H (Homo sapiens, UniProt P50613); experiment: Inhibition of human recombinant CDK7/cyclin H expressed in insect cell using YSPTSPSYSPTSPSYSPTSPSKKKK as substrate and [gamma33P]ATP after 30 mins by scintillation counting; procedure, shortened: as §2
[14] = target: Cyclin-dependent kinase 2/cyclin A (Homo sapiens, UniProt P24941); experiment: Inhibition of CDK2/cyclin A using [gamma33P]ATP after 30 mins by scintillation counting; type: protein-complex assay; procedure, shortened: as §2
[15] = Inhibition of starfish CDK1/cyclin B using histone H1 as substrate and [gamma33P]ATP after 30 mins by scintillation counting; set-up: species or system Asteroidea; procedure, shortened: as §2
[16] = target: Dual specificity protein kinase CLK1 (Mus musculus, UniProt P22518); experiment: Inhibition of mouse recombinant GST-tagged CLK1 expressed in Escherichia coli using GRSRSRSRSRSR as substrate and [gamma33P]ATP after 30 mins by scintillation counting; procedure, shortened: as §2
[17] = test system: Leishmania major; experiment: Inhibition of Leishmania major recombinant CK1 expressed in Escherichia coli using RRKHAAIGpSAYSITA as substrate and [gamma33P]ATP at 10 uM after 30 mins by scintillation counting
[18] = test system: Plasmodium falciparum; experiment: Inhibition of Plasmodium falciparum recombinant GSK3 expressed in Escherichia coli using YRRAAVPPSPSLSRHSSPHQ-phosphoS-EDEEE as substrate and [gamma33P]ATP at 10 uM after 30 mins by scintillation counting
[19] = target: Dual specificity protein kinase CLK3 (Homo sapiens, UniProt P49761); experiment: Binding affinity to CLK3
[20] = target: Dual specificity protein kinase CLK1 (Homo sapiens) (UniProt P49759); experiment: Binding affinity to CLK1
[21] = target: T1, Dual specificity tyrosine-phosphorylation-regulated kinase 2 (Homo sapiens); experiment: Binding affinity to DYRK2
[22] = target: Dual specificity protein kinase CLK4 (Homo sapiens, UniProt Q9HAZ1); experiment: Binding affinity to CLK4
Sequence of Dual specificity protein kinase CLK4 (Homo sapiens, UniProt Q9HAZ1) (Q9HAZ1 whole entry, looked up): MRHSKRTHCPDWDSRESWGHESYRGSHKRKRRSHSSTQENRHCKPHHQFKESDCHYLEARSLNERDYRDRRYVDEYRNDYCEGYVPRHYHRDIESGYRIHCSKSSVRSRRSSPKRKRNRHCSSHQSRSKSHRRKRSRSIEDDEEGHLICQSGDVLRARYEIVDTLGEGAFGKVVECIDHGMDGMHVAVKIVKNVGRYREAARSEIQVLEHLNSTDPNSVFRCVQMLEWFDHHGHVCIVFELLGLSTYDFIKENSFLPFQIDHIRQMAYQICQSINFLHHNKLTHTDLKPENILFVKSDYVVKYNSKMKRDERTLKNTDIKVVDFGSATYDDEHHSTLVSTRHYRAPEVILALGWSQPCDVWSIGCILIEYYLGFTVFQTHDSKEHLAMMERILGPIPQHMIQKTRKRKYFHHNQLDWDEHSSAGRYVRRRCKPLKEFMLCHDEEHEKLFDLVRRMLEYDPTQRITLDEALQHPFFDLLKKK

[23] = target: Serine/threonine-protein kinase pim-1 (Homo sapiens, UniProt P11309); experiment: Inhibition of human recombinant PIM1 expressed in Escherichia coli using histone H1 as substrate and [gamma33P]ATP after 30 mins by scintillation counting
Sequence of Serine/threonine-protein kinase pim-1 (P11309 whole entry): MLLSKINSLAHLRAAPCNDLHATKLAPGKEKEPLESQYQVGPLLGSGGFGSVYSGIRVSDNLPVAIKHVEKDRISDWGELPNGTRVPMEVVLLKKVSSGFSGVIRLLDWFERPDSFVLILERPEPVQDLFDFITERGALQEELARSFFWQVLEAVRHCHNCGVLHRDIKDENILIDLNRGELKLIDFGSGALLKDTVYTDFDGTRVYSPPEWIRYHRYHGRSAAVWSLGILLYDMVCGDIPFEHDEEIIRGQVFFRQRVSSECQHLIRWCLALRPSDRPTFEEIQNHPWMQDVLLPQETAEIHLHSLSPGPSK

[24] = target: Glycogen synthase kinase-3 (Sus scrofa, UniProt B2LUN4+I6LNT8); experiment: Inhibition of pig GSK3alpha/beta isolated from brain using YRRAAVPPSPSLSRHSSPHQ-phosphoS-EDEEE as substrate and [gamma33P]ATP after 30 mins by scintillation counting; procedure, shortened: as §2
[25] = target: Glycogen synthase kinase-3 beta (Homo sapiens, UniProt P49841); experiment: Inhibition of human recombinant GSK3beta expressed in insect cells using YRRAAVPPSPSLSRHSSPHQ-phosphoS-EDEEE as substrate and [gamma33P]ATP after 30 mins by scintillation counting
Sequence of Glycogen synthase kinase-3 beta (P49841 whole entry): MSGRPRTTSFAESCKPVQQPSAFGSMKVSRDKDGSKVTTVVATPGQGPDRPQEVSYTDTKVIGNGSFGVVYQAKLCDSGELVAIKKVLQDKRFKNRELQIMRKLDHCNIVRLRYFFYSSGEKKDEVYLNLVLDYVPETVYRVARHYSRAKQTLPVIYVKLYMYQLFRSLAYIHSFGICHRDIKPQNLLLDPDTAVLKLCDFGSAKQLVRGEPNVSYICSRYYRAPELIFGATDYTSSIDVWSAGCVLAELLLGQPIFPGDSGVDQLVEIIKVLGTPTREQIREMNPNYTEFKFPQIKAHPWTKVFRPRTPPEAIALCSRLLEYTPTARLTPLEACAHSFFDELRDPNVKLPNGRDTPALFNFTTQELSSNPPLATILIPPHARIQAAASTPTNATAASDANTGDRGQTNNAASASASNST

[26] = target: Glycogen synthase kinase-3 alpha (Homo sapiens, UniProt P49840); experiment: Inhibition of human recombinant GSK3alpha expressed in insect cells using YRRAAVPPSPSLSRHSSPHQ-phosphoS-EDEEE as substrate and [gamma33P]ATP after 30 mins by scintillation counting
Sequence of Glycogen synthase kinase-3 alpha (P49840 whole entry): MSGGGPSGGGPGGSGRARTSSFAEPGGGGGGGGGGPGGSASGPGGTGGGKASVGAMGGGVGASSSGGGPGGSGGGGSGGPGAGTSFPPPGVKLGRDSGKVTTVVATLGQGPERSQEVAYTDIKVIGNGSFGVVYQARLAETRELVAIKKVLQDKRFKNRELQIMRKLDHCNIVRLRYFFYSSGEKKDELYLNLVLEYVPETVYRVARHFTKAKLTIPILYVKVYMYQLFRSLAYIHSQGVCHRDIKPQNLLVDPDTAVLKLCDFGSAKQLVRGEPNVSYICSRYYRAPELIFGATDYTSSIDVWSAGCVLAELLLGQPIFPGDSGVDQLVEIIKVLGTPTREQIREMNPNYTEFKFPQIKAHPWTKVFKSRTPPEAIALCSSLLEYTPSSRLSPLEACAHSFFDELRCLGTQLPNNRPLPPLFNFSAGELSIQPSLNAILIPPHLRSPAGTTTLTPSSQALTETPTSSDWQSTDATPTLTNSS

[27] = target: Mitogen-activated protein kinase 1 (Rattus norvegicus, UniProt P63086); experiment: Inhibition of rat recombinant ERK2 using Ets1 as substrate and [gamma33P]ATP as substrate after 30 mins by scintillation counting; procedure, shortened: as §2
Sequence of Mitogen-activated protein kinase 1 (P63086 whole entry): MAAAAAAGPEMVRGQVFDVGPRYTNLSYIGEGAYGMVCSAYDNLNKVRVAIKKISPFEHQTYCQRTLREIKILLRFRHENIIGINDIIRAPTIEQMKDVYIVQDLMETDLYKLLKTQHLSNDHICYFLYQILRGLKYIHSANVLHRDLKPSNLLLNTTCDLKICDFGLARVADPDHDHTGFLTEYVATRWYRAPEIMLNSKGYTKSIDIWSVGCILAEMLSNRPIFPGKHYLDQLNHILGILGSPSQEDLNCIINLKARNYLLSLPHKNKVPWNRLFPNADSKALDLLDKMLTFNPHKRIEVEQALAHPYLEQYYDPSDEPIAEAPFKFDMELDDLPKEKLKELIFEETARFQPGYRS

[28] = target: T3, Dual specificity tyrosine-phosphorylation-regulated kinase 4 (Homo sapiens, UniProt Q9NR20); experiment: Inhibition of human recombinant GST-tagged DYRK4 expressed in Escherichia coli using GRSRSRSRSRSR as substrate and [gamma33P]ATP after 30 mins by scintillation counting
T3 sequence (Q9NR20 whole entry): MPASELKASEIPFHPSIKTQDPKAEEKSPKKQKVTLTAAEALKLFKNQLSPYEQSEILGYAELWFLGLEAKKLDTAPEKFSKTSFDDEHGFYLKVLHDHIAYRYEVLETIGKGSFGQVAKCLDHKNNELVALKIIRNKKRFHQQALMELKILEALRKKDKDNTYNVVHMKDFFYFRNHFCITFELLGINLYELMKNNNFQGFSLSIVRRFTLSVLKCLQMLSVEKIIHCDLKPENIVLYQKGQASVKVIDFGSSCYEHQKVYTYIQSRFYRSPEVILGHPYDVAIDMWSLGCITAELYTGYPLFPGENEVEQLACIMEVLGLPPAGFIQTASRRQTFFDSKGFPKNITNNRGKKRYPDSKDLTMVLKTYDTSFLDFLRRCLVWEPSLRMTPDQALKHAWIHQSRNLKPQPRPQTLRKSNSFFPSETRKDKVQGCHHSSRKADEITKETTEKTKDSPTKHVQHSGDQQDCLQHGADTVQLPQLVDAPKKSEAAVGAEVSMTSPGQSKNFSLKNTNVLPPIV

[29] = target: Dual specificity tyrosine-phosphorylation-regulated kinase 3 (Homo sapiens, UniProt O43781); experiment: Inhibition of human recombinant GST-tagged DYRK3 expressed in Escherichia coli using GRSRSRSRSRSR as substrate and [gamma33P]ATP after 30 mins by scintillation counting
[30] = target: Dual specificity tyrosine-phosphorylation-regulated kinase 2 (Homo sapiens, UniProt Q92630); experiment: Inhibition of human recombinant GST-tagged DYRK2 expressed in Escherichia coli using GRSRSRSRSRSR as substrate and [gamma33P]ATP after 30 mins by scintillation counting
[31] = test system: HT-22; experiment: Neuroprotective activity against glutamate-induced toxicity in mouse HT22 cells after 24 hrs by MTS assay; type: functional, cell-based
[32] = test system: HT-22; experiment: Inhibition of GSK3 in mouse HT22 cells at 10 uM after 4 hrs; type: cell-based
[33] = target: Dual specificity tyrosine-phosphorylation-regulated kinase 1A (Mus musculus) (UniProt Q61214); experiment: Inhibition of DYRK1A in mouse HT22 cells at 10 uM after 4 hrs; type: cell-based; settings: HT-22
[34] = test system: HT-22; experiment: Inhibition of GSK3-mediated […] phosphorylation in mouse HT22 cells at 10 uM after 24 hrs by Western blot analysis in presence of MG132; type: cell-based

inhibition [1]: inactive
inhibition [2]: inactive
inhibition [3]: inactive
inhibition [4]: inactive
SMILES: CC12CC3CC(C)(C1)CC(N)(C3)C2

SMILES: CN1C(=O)/C(=C/c2ccc3c(c2)OCO3)N=C1N [LEUCETTAMINE B]
pIC50 [5]: 6.05
pIC50 [6]: 6.04
pIC50 [7]: 6.82
pIC50 [8]: 5.74
pIC50 [9]: 5.68
inhibition [10]: inactive
pIC50 [11]: < 5.00
pIC50 [12]: < 5.00
pIC50 [13]: < 5.00
pIC50 [14]: < 5.00
pIC50 [15]: < 5.00
pIC50 [16]: 7.18
inhibition [17]: inactive
inhibition [18]: inactive
Activity [19]: Active
Activity [20]: Active
Activity [21]: Active
Activity [22]: Active
pIC50 [23]: < 5.00
IC50 [24]: 2900 nM
pIC50 [25]: < 5.00
pIC50 [26]: 5.11
pIC50 [27]: < 5.00
pIC50 [28]: < 5.00
pIC50 [29]: 5.85
pIC50 [30]: 5.70

SMILES: O=C(O)c1ccc2c(c1)nc(Nc1cccc(Cl)c1)c1ccncc12
Activity [31]: inactive

inhibition [1]: inactive
inhibition [2]: inactive
inhibition [3]: inactive
inhibition [4]: inactive
SMILES: Nc1c2c(nc3ccccc13)CCCC2

inhibition [33]: inactive
SMILES: O=C1Cc2c([nH]c3ccc([N+](=O)[O-])cc23)-c2ccccc2N1
Activity [31]: Active
inhibition [32]: Active
inhibition [34]: Active
